Published values gathered from unrelated publications.
Protocols differ between the studies behind these lines.
Effect on: cell growth or viability

With `CC(Oc1ccc(Cl)cc1Cl)C(=O)NC(c1ccc(F)cc1)C1CCC1` (centres unmarked) the CC50 was over 100 µM (CHO; LDH).
With `COc1ccc(S(=O)(=O)ON=C2C=C(C)C(=O)C(C)=C2)cc1` the CC50 was 0.19 µM (SH-SY5Y).
`CC(Oc1ccc(F)cc1Cl)C(=O)NCc1ccc2c(c1)OCO2` (centres unmarked) has a CC50 of over 100 µM (CHO; LDH).
`CN1CCN(CC2CCN(c3nccc4[nH]c(-c5cc(F)cc(F)c5)nc34)CC2)CC1` has a CC50 of 24 µM (CHO).
For `C#CCN[C@@H]1CCc2ccccc21`, the IC50 was over 500 µM (SH-SY5Y; MTT; 24 h).
For `O=[N+]([O-])c1ccc(-c2nc3cccc(O)c3[nH]2)o1`, the CC50 was 97 µM (CHO; resazurin; 72 h).
The CC50 of `CN1CCN(c2nccc3nc(-c4ccc(F)c(F)c4)[nH]c23)CC1` is reported as over 50 µM (CHO).
With `O=C(Cn1cnc2ccccc21)NN=Cc1ccc(O)cc1O` the IC50 was 89.2 µM (SH-SY5Y; MTT; 24 h).
